Experimental data: ChEMBL document CHEMBL1125925, “DNA-directed alkylating agents. 4. 4-anilinoquinoline-based minor groove directed aniline mustards” (J Med Chem, 1991)
Calls of active or inactive are those of the source.

Experiments:
P388 [1] = experiment: Evaluation in vivo against […] cell line for percentage increase in lifespan of drug-treated tumor-bearing animals when treated at 225 mg/kg dose.(ILS); assay type: functional, Mus musculus
How it was run: (§1)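 Animals received 10^6 P388 cells intraperitoneally. On day 1, 24 h after inoculation, a single intraperitoneal drug dose was given in 0.1 mL of 30% v/v dimethylacetamide/water. ILS is the percentage increase in lifespan of treated tumor-bearing animals at the optimal dose, defined as the dose giving maximal life extension. ILS above 20% is counted as significant.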

[2] = Hypersensitivity factor value is IC50 of (AA8) to that of UV4 where UV4 is a mutant AA8 line lacking the ability to perform incision repair; assay type: functional
How it was run: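 HF is IC50(AA8)/IC50(UV4), where UV4 is an AA8 mutant lacking incision repair. Both lines were grown in Alpha MEM with 10% fetal calf serum and given an 18 h drug exposure, then washed and grown 72 h more. Cell density was read by methylene blue staining, and IC50 was set at 50% of control density.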

CHO-AA8 = experiment: Inhibition of cell growth in culture against Chinese hamster ovary derived cell line, AA8; assay type: functional, cell-based, Cricetulus griseus
How it was run: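 AA8 Chinese hamster ovary cells were kept in log phase in Alpha MEM with 10% fetal calf serum and exposed to drug for 18 h. Drug was removed by three washes with fresh medium, then cells were grown a further 72 h. Cell density was read by methylene blue staining. IC50 is the nominal concentration reducing cell density to 50% of controls, with eight controls per plate. Values are means of three determinations.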

Bos taurus = organism: Bos taurus; experiment: Spectrophotometry for binding to calf thymus DNA in 0.01 M HEPES buffer (pH 7.0) at 25 degree C; assay type: ADME; details: cattle
P388 [3] = experiment: Inhibition of cell growth in culture against wild type P388 murine leukemia; assay type: functional, cell-based, Mus musculus
How it was run: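 Wild-type P388 murine leukemia cells were kept in log phase in RPMI 1640 with 10% fetal calf serum. Drug was present throughout the 72 h growth period. Final cell density was read by a modified MTT method. IC50 is the nominal concentration reducing cell density to 50% of controls, with eight controls per plate. Values are means of three determinations.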

P388 [4] = experiment: Evaluation in vivo against […] cell line for percentage increase in lifespan of drug-treated tumor-bearing animals at 100 mg/kg dose.(ILS); NA=Compound inactive at nontoxic doses; assay type: functional, organism-based; set-up: dose 100 mg/kg; details: Mus musculus; how it was run: as §1
P388 [5] = experiment: Evaluation in vivo against […] cell line for percentage increase in lifespan of drug-treated tumor-bearing animals when treated at 30 mg/kg dose.(ILS); assay type: functional, Mus musculus; how it was run: as §1
P388 [6] = experiment: Evaluation in vivo against […] cell line for percentage increase in lifespan of drug-treated tumor-bearing animals at 30 mg/kg dose.(ILS); NA=Compound inactive at nontoxic doses; assay type: functional, organism-based; set-up: dose 30 mg/kg; details: Mus musculus; how it was run: as §1
P388 [7] = experiment: Evaluation in vivo against […] cell line for percentage increase in lifespan of drug-treated tumor-bearing animals when treated at 45 mg/kg dose.(ILS); assay type: functional, Mus musculus; how it was run: as §1

Row | Structure (SMILES) | Increase (P388 [1]) [%] | Ratio [2] | IC50 (CHO-AA8; Cricetulus griseus, CHO-AA8) [µM] | Log K (Bos taurus) | IC50 (P388 [3]; p388) [µM] | Increase (P388 [4]) | Increase (P388 [5]) [%] | IC50 (P388 [3]; Mus musculus, P388) [µM] | Increase (P388 [6]) | IC50 (CHO-AA8; cho-aa8) [µM] | Increase (P388 [7]) [%]
1 | O=C(O)CCCc1ccc(N(CCCl)CCCl)cc1 [CHLORAMBUCIL] | 37 | 58 | – | – | – | – | – | – | – | – | –
2 | C[n+]1ccc(Nc2ccc(C(=O)c3ccc(N(CCCl)CCCl)cc3)cc2)c2ccccc21 | – | 6.4 | 2.85 | 6.61 M-1 | 1.21 | inactive | – | – | – | – | –
3 | C[n+]1ccc(Nc2ccc(Oc3ccc(N(CCCl)CCCl)cc3)cc2)c2ccccc21 | – | 23 | 0.65 | 6.45 M-1 | – | – | 20 | – | – | – | –
4 | CCN(CCCl)c1ccc(Oc2ccc(Nc3ccnc4ccccc34)cc2)cc1 | – | 11.3 | 7 | – | – | – | – | 0.5 | inactive | – | –
5 | C[n+]1ccc(Nc2ccc(Cc3ccc(N(CCCl)CCCl)cc3)cc2)c2ccccc21 | – | 20 | – | 6.58 M-1 | 0.072 | – | – | – | – | 0.6 | 46
6 | C[n+]1ccc(Nc2ccc(C(=O)Nc3ccc(N(CCCl)CCCl)cc3)cc2)c2ccccc21 | – | 17 | 0.34 | 6.48 M-1 | 0.49 | – | 28 | – | – | – | –
